STAT1 blocker – inhibitors of IFN-gamma induced STAT1 signaling; NIH 3T3 STAT1-luciferase reporter, luminescence; 200,000 tested, 0.35% active; inhibition, % at 5.5 µM;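 active = inhibition above a set limit, the mean inhibition across all tested compounds plus 3 SD, cut at about 34% in these data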;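 also: 0% = IFN-gamma with DMSO and 100% = IFN-gamma with 300 µM nifuroxazide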
APP 5'UTR act – activates APP 5'UTR luciferase reporter. activation, % at 2 µM. 190,000 tested, 1% active. AID 1276. SH-SY5Y APP 5'UTR luciferase reporter, luminescence; zero percent = DMSO vehicle wells;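 active = activation above a set limit, based on mean plus 3 SD of controls, cut at about 140% in these data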
STAT3 act-1 – activators of IL-6 induced STAT3 signaling; U3A cells, IL-6 STAT3-luciferase reporter, luminescence; 100% = signal with IL-6 EC80 alone; activation (% of control), % at 5.6 µM; 190,000 tested, 0.91% active;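 active = activation above the screen-wide mean of compound activation plus 3 SD, cut at about 130% in these data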;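 also: 0% = background luminescence of wells with medium and substrate only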
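Material: STAT3-luciferase reporter U3A cells; Probe or stimulus: IL-6 (33 ng/mL); Incubation: compound pre-incubation 1 h before IL-6, then 6 h stimulation at 37 °C; Technique: luminescence from STAT3-driven luciferase reporter; Evaluation: % activation versus median of IL-6-stimulated wells; Controls: IL-6-only high control.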
Pf gametocyte – kills late stage P. falciparum gametocytes; P. falciparum stage V gametocytes, ATP luminescence, 24 h; inhibition, % at 10.9 µM; 150,000 tested, 0.065% active; AID 743093;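 active = inhibition above the mean plus 3 SD of compounds within the control limits, set per campaign, cut at about 38% in these data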;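 also: 0% = DMSO wells and 100% = medium only without gametocytes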
STAT1 act-1 – STAT1 signaling activation; NIH 3T3 STAT1-luciferase reporter, IFN-gamma, luminescence; 100% = IFN-gamma alone, no compound; 200,000 tested, 2.6% active; activation (% of control), % at 5.5 µM; AID 932;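 active = activation above the screen-wide mean activation plus 3 SD, cut at about 130% in these data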;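 also: raw ratio to IFN-gamma control signal so 100% means no change and 0% no light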
NF-kB neuron act – compounds increasing NF-kB expression in human neuronal cells. NF-kB reporter expression; active compounds read high. AID 1239. fold change at 12.5 µM. 190,000 tested, 1.6% active; in the data active = fold change above about 3.3
STAT3 act-2 – STAT3 activation, confirmation assay. shares compounds with STAT3 act-1. U3A STAT3-luciferase reporter, IL-6 potentiation, luminescence; U3A cells lack STAT1; 100 means same as IL-6 alone. potentiation (% of control), % at 5.7 µM. 1,200 tested, 64% active;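 active = percent activation of the STAT3 luciferase reporter above a set limit taken from the earlier primary screen, cut at about 130% in these data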;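 also: 0% = background signal of medium plus substrate and 100% = median of IL-6 with DMSO wells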
NFkB act 2 – counter-screen for STAT3 activators: NF-kappaB activation. AID 1309. shares compounds with STAT3 act-1. activation (% of control), % at 5.7 µM. human cells, NF-kappaB reporter activation. 1,200 tested, 11% active; in the data active = activation above about 120%;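 also: reporter induced by TNF-alpha stimulation; 100% = median of stimulated DMSO wells and 0% = no signal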
STAT1 act-2 – counter-screen for STAT3 activators: STAT1 activation. 1,200 tested, 13% active. activation (% of control), % at 5.7 µM. NIH 3T3 STAT1-luciferase reporter, IFN-gamma, luminescence. shares compounds with STAT3 act-1. AID 1318;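 active = activation above the solvent-only control well mean plus 3 SD, set per screening run, cut at about 120% in these data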;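 also: 100% = IFN-gamma with DMSO median signal so 100% means no change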
* hit, by the source's call; / = no result shown. Hits are enriched below; roughly 3.9% of the tested compounds scored in any of these assays.

SMILES	STAT1 blocker	APP 5'UTR act	STAT3 act-1	Pf gametocyte	STAT1 act-1	NF-kB neuron act	STAT3 act-2	NFkB act 2	STAT1 act-2
CC(C)(Cc1ccccc1)/[N+]([O-])=C\c1ccc(C(F)(F)F)cc1	/	/	/	7.4	/	/	/	/	/
COc1cc(OC)cc(-c2c(-c3cccs3)c3cc(-c4ccc(OCc5ccccc5)cc4)ccc3n2C)c1	/	/	/	5.3	/	/	/	/	/
c1ccc2c(c1)ncc1cccn12	-2.6	10.3	143.3*	/	102.3	0.96	138.1*	98.4	89.7
CC1(C)CC(=O)c2sc(NC(=O)c3cccs3)nc2C1	7.7	118.2	65.8	/	103.4	3.44*	/	/	/
CN1CCN(NC(=O)CN2C(=O)/C(=C/c3ccccc3Cl)SC2=S)CC1	4.3	8.8	94.2	/	96.1	1.02	/	/	/
CSc1ccc(S(=O)(=O)NC2CC2)cc1	/	/	/	-15.1	/	/	/	/	/
Cc1cc(N2CCN(C(=O)c3ccco3)CC2)n2ncc(-c3ccccc3)c2n1	-29.7	79.0	101.0	-2.9	127.1	1	/	/	/
CC(C)(C)c1ccc(C(=O)NNc2ncccc2-n2cccc2)cc1	/	/	/	-23.9	/	/	/	/	/
Cc1cc(N2CCCCC2)n2nc(C)c(-c3ccccc3)c2n1	-9.3	0.6	98.5	18.1	108.5	1.36	/	/	/
CCCCOP(=O)(OCCCC)C1(NS(=O)(=O)c2ccccc2)C=CC(=O)c2ccccc21 (stereo not given)	-0.1	-0.6	144.5*	/	100.0	0.74	114.3	101.6	99.5
COCCn1c(C)cc(C(=O)COC(=O)c2ccc3c(c2)NC(=O)CS3)c1C	-25.6	-1.4	97.8	/	122.8	0.91	/	/	/
COc1cc(/C=C(\C#N)c2ccccn2)cc(OC)c1O	/	/	/	-5.4	/	/	/	/	/
COc1ccccc1Cc1nc(-c2ccc(Br)o2)no1	-6.6	11.8	156.2*	/	106.0	1.58	135.9*	114.2	125.7*
O=C(CN1C(=O)S/C(=C\C=C\c2ccccc2)C1=O)Nc1cccc(O)c1	-33.4	15.9	109.1	2.7	130.1*	3.41*	/	/	/
Cc1cccc(NC(=S)NC(=O)c2cccs2)n1	-22.1	81.6	140.6*	/	119.9	2.04	137.9*	117.2	119.2
Cn1c(CNc2ccccc2O)nc2ccccc21	-0.3	9.1	158.8*	/	100.3	1.38	179.2*	106.7	97.9
Cc1ccc2nc(NC(=S)NC(=O)c3cccs3)sc2c1	-23.1	242.7*	163.3*	/	120.8	5.45*	171.1*	125.8*	132.1*
Cc1nn(-c2ccc(Cl)c(Cl)c2)c(=O)c2ccccc12	-2.9	-15.2	145.6*	/	102.6	1.61	138.0*	123.1*	134.2*
CC(c1cccs1)N(Cc1ccco1)C(=S)Nc1ccccc1Cl (stereo not given)	7.9	3.9	105.1	16.1	92.1	1.26	/	/	/
N=C1/C(=C/c2cccn2Cc2ccc(Cl)cc2)C(=O)N=C2SC=CN12	-0.3	0.3	105.4	-19.9	100.2	1	/	/	/
COc1ccc(-c2[nH]ncc2CNCCc2ncccc2C)cc1F	-3.6	18.1	100.9	-2.5	103.9	1.03	/	/	/
COc1cc(NC(=O)c2noc3c2CCC3)c(OC)cc1Cl	8.1	-3.2	145.8*	/	93.7	0.95	156.8*	100.5	101.5
COc1cccc2sc(Nc3nnc(-c4ccc(F)cc4)o3)nc12	-4.4	10.1	159.2*	/	104.0	0.99	147.9*	111.3	108.7
CCCN(CCC)C(=O)Cn1c2ccccc2c2nc(=O)cc(C)n21	16.5	-13.7	165.1*	/	85.1	1.07	160.9*	104.8	89.9

Bioassay records as filed in PubChem BioAssay.
